Data set [1] relates to RAW264.7. Put plainly: Antiinflammatory activity in mouse RAW264.7 cells assessed as inhibition of LPS-induced nitric oxide production after 24 hrs by Griess assay. The class given is functional, cell-based. As to conditions: RAW264.7, 24 h. An outline of the steps: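 RAW264.7 cells were obtained from the Peking Union Medical College Cell Bank and stimulated with LPS. Nitric oxide production was measured in the presence of test compounds. Compounds were made as DMSO stocks, with final DMSO below 0.2%. IC50 values are given as mean ± SD of three independent experiments. A positive control was included.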
A general note: Griess reagent forms a coloured azo dye with nitrite.

Data set [2] has as its system RAW264.7. Put plainly: Cytotoxicity against mouse RAW264.7 cells assessed as effect on cell viability up to 80 uM after 24 hrs by MTT assay. The class given is cell-based. As to conditions: raw264.7, 24 h. Put shortly: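 Viability or proliferation of RAW264.7 cells was measured by MTT. Compounds were tested at up to 80 μM alongside LPS treatment for 24 h. They were made as DMSO stocks, with final DMSO below 0.2%. The assay was run to test whether lower NO reflected loss of cells.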
(In general: Formazan colour is commonly taken as a measure of viable cells.)

For orientation: IC50 means the midpoint of a concentration-inhibition curve.

Consider `O=c1cc(CCc2ccccc2)oc2c1[C@@H]1c3ccc4c(=O)cc(CCc5ccccc5)oc4c3O[C@@H]([C@@H]1O)[C@H]2O`, for which the IC50 with RAW264.7 [1] worked out at 8.6 µM. The Activity entry in the data set on RAW264.7 [2] is “Non-Toxic”.
For `COc1ccc(CCc2cc(=O)c3c(o2)[C@@H](O)[C@@H]2Oc4c(c(O)cc5c(=O)cc(CCc6ccc(OC)cc6)oc45)[C@H]3[C@@H]2O)cc1`, the IC50 in the data set on RAW264.7 [1] amounted to 10.5 µM. In addition, in the data set with RAW264.7 [2], the Activity entry was “Non-Toxic”.
For `COc1ccc2oc(CCc3ccc4c(c3)O[C@H]3[C@H](O)[C@@H]4c4c(oc(CCc5ccccc5)cc4=O)[C@@H]3O)cc(=O)c2c1`, in that order: 12 µM and “Non-Toxic”.
In the same order, the values of `COc1ccc2oc(CCc3ccc(OC)c4c3[C@@H]3c5c(oc(CCc6ccccc6)cc5=O)[C@@H](O)[C@H](O4)[C@H]3O)cc(=O)c2c1` are 8.5 µM and “Non-Toxic”.
For `O=c1cc(CCc2ccccc2)oc2c1[C@@H]1c3c(ccc4oc(CCc5ccccc5)cc(=O)c34)O[C@@H]([C@@H]1O)[C@H]2O`, in that order: 11.5 µM and “Non-Toxic”.
For `O=c1cc(CCc2ccccc2)oc2c1[C@H]1c3c(ccc4oc(CCc5ccccc5)cc(=O)c34)O[C@H]([C@H]1O)[C@@H]2O`, in the data set on RAW264.7 [1], the IC50 was found to be 7.6 µM. Also, the Activity entry in the data set with RAW264.7 [2] was “Non-Toxic”.
Take `COc1ccc(CCc2cc(=O)c3c(O)c(O)c(O)c(Cl)c3o2)cc1`: the IC50 in the data set on RAW264.7 [1] worked out at 4.4 µM.
With `COc1ccc2oc(CCc3ccc(OC)c4c3[C@H]3c5c(oc(CCc6ccccc6)cc5=O)[C@H](O)[C@@H](O4)[C@@H]3O)cc(=O)c2c1`, the IC50 in the data set with RAW264.7 [1] worked out at 8.5 µM. Moreover, the Activity entry in the data set with RAW264.7 [2] was “Non-Toxic”.
For `O=c1cc(CCc2ccccc2)oc2c1[C@H]1c3ccc4c(=O)cc(CCc5ccccc5)oc4c3O[C@H]([C@H]1O)[C@@H]2O`, in that order: 8.8 µM and “Non-Toxic”.
Consider `COc1ccc(CCc2cc(=O)c3c(o2)[C@H](O)[C@H]2Oc4c(OC)ccc(CCc5cc(=O)c6cc(OC)ccc6o5)c4[C@@H]3[C@H]2O)cc1`, for which the IC50 in the data set with RAW264.7 [1] is 7 µM. Moreover, the Activity result in the data set with RAW264.7 [2] was “Non-Toxic”.
For `COc1ccc(CCc2cc(=O)c3c(o2)[C@@H](O)[C@@H]2Oc4ccc5oc(CCc6ccccc6)cc(=O)c5c4[C@H]3[C@@H]2O)cc1`, in that order: 9.3 µM and “Non-Toxic”.

The values are drawn from ChEMBL document CHEMBL4138239, “Anti-inflammatory Dimeric 2-(2-Phenylethyl)chromones from the Resinous Wood of Aquilaria sinensis” (J Nat Prod, 2018).
